Laboratory results from ChEMBL document CHEMBL4007461, “Synthesis, Antiviral Potency, in Vitro ADMET, and X-ray Structure of Potent CD4 Mimics as Entry Inhibitors That Target the Phe43 Cavity of HIV-1 gp120” (J Med Chem, 2017).
pIC50: −log10 of the molar value.

How the values were obtained:
[1] = (§1) Cytotoxicity against human TZM-bl cells incubated for 3 days by XTT assay; type: cell-based; settings: TZM-bl cells
Outline: (§2)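 TZM-bl cells, 1 x 10^4/well, cultured overnight at 37 °C. Compounds added at graded concentrations for three days.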

[2] = test system: Human immunodeficiency virus 1; assay: Antiviral activity against HIV1 3B infected in human MT2 cells assessed as inhibition of p24 antigen production pretreated with virus for 30 mins followed by 4 days incubation with cells by sandwich ELISA based multicycle infection assay; type: functional, cell-based
Outline: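 MT-2 cells were infected with HIV-1 IIIB at 100 TCID50 and preincubated 30 min with graded compound concentrations. Medium was replaced next day. Supernatants were collected 4 days post-infection, lysed with equal volume 5% Triton X-100, and p24 was measured by sandwich ELISA. IC50 came from percent inhibition of p24.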

[3] = test system: Human immunodeficiency virus 1; assay: Antiviral activity against X4 tropic HIV1 HXB2 infected in human TZM-bl cells pretreated with virus for 30 mins followed by 3 days incubation with cells by luciferase reporter gene based single cycle infection assay; type: functional, cell-based
Outline: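 TZM-bl cells (1 x 10^4/well) were cultured overnight at 37 °C. HXB2-Env pseudovirus was preincubated 30 min with graded compound concentrations, then added to the cells for 3 days. Cells were washed and lysed, and luciferase was read. IC50 came from percent inhibition.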

[4] = (§3) Cytotoxicity against human MT2 cells incubated for 4 days by XTT assay; type: cell-based; settings: MT2 cells
Outline: (§4)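 Run alongside the MT-2 multicycle infection assay. Compound at graded concentrations mixed with an equal volume of MT-2 cells (10^5 cells/ml). Medium replaced next day and culture continued four days.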

[5] = test system: TZM; assay: as §1; type: cell-based; settings: tzm, 72 h; outline: as §2
[6] = test system: MT2; assay: as §3; type: cell-based; settings: mt2, 96 h, 96 h; outline: as §4
[7] = Human immunodeficiency virus 1, 3B, MT2
[8] = Human immunodeficiency virus 1, HXB2, TZM-bl

SMILES | CC50 at 72 h [1] | pIC50 [2, 7] | pIC50 [3, 8] | CC50 at 96 h [4] | CC50 [5] | pIC50 [2] | CC50 [6] | pIC50 [3]
Cc1nc(C(CN(C)C)NC(=O)c2ccc(-c3ccc(Cl)cc3)[nH]2)sc1CO (configuration not stated) | > 40 µM | < 4.40 | < 4.40 | > 40 µM | – | – | – | –
Cc1nc(C(CN)NC(=O)c2cnc(-c3ccc(Cl)cc3)[nH]2)sc1CO (configuration not stated) | > 51 µM | < 4.59 | < 4.29 | > 51 µM | – | – | – | –
Cc1ccc(-c2ccc(C(=O)NC(CN(C)C)c3nc(C)c(CO)s3)[nH]2)cc1F (configuration not stated) | > 40 µM | < 4.70 | < 4.40 | > 40 µM | – | – | – | –
COc1ccc(-c2ccc(C(=O)NC(CN)c3ncc(CO)s3)[nH]2)cc1OC (configuration not stated) | > 50 µM | < 4.30 | < 4.30 | > 50 µM | – | – | – | –
Cc1nc(C(CN)NC(=O)c2ccc(-c3ccc(F)c(F)c3)[nH]2)sc1CO (stereo in doubt; 25A) | 57.3 µM | 5.22 | 5.47 | 61.2 µM | – | – | – | –
Cc1nc(C(CN)NC(=O)c2ccc(-c3ccc(F)c(F)c3)[nH]2)sc1CO (stereo in doubt; 25B) | – | – | – | – | 58.6 µM | 5.32 | 64.6 µM | –
Cc1nc(C(CN)NC(=O)c2ccc(-c3ccc(Cl)cc3)n2C)sc1CO (stereo in doubt; 26A) | 36.7 µM | < 4.60 | 4.59 | 26.6 µM | – | – | – | –
Cc1nc(C(CN)NC(=O)c2ccc(-c3ccc(Cl)cc3)n2C)sc1CO (stereo in doubt; 26B) | – | – | – | – | 35.8 µM | – | 32.1 µM | 4.59
Cc1cc(-c2ccc(Cl)cc2)[nH]c1C(=O)NC(CN)c1nc(C)c(CO)s1 (stereo in doubt; 27A) | 26.4 µM | 5.41 | 5.96 | 20.2 µM | – | – | – | –
Cc1cc(C(=O)NC(CN)c2nc(C)c(CO)s2)[nH]c1-c1ccc(Cl)cc1 (stereo in doubt; 28B) | – | – | – | – | 5.2 µM | 5.21 | 4.1 µM | –
COc1cc(C(=O)NC(CN)c2nc(C)c(CO)s2)[nH]c1-c1ccc(Cl)cc1 (stereo in doubt; 29A) | 25.4 µM | < 4.62 | 4.65 | 25 µM | – | – | – | –
COc1cc(C(=O)NC(CN)c2nc(C)c(CO)s2)[nH]c1-c1ccc(Cl)cc1 (stereo in doubt; 29B) | – | – | – | – | 16.4 µM | – | 15.7 µM | 4.77
Cc1nc(C(CN)NC(=O)c2ncc(-c3ccc(Cl)cc3)[nH]2)sc1CO (stereo in doubt; 30A) | > 51 µM | < 4.59 | 4.29 | > 51 µM | – | – | – | –
Cc1nc(C(CN)NC(=O)c2ncc(-c3ccc(Cl)cc3)[nH]2)sc1CO (stereo in doubt; 30B) | – | – | – | – | – | – | – | 4.46
CNCC(NC(=O)c1ccc(-c2ccc(Cl)cc2)[nH]1)c1nc(C)c(CO)s1 (stereo in doubt; 41A) | 28.4 µM | 5.26 | – | 27.2 µM | – | – | – | –
CNCC(NC(=O)c1ccc(-c2ccc(Cl)cc2)[nH]1)c1nc(C)c(CO)s1 (stereo in doubt; 41B) | – | – | – | – | 31.7 µM | 5.51 | 26.4 µM | –
CNCC(NC(=O)c1ccc(-c2ccc(Cl)c(F)c2)[nH]1)c1nc(C)c(CO)s1 (stereo in doubt; 42A) | 20.6 µM | 5.62 | 5.80 | 21.7 µM | – | – | – | –
CNCC(NC(=O)c1ccc(-c2ccc(Cl)c(F)c2)[nH]1)c1nc(C)c(CO)s1 (stereo in doubt; 42B) | – | – | – | – | 21.3 µM | 5.70 | 18.1 µM | –
CNCC(NC(=O)c1ccc(-c2ccc(C)c(F)c2)[nH]1)c1nc(C)c(CO)s1 (stereo in doubt; 43A) | 33.5 µM | 5.96 | – | 34.4 µM | – | – | – | –

SMILES | CC50 at 72 h [1] | pIC50 [2, 7] | pIC50 [3, 8] | CC50 at 96 h [4] | CC50 [5] | pIC50 [2] | CC50 [6] | pIC50 [3]
Cc1nc(C(CN(C)C)NC(=O)c2ccc(-c3ccc(Cl)c(F)c3)[nH]2)sc1CO (stereo in doubt; 45A) | > 40 µM | < 4.70 | 4.78 | > 40 µM | – | – | – | –
Cc1nc(C(CN(C)C)NC(=O)c2ccc(-c3ccc(Cl)c(F)c3)[nH]2)sc1CO (stereo in doubt; 45B) | – | – | – | – | – | 4.72 | – | 4.72
Cc1nc(C(CCN)NC(=O)c2ccc(-c3ccc(F)c(Cl)c3)[nH]2)sc1CO (stereo in doubt; 62A) | 25.5 µM | 5.11 | 5.18 | 25.1 µM | – | – | – | –
Cc1cc(-c2ccc(C(=O)NC(CCN)c3nc(C)c(CO)s3)[nH]2)ccc1F (stereo in doubt; 63A) | 33 µM | 5.74 | 5.24 | 35.8 µM | – | – | – | –
CNCCC(NC(=O)c1ccc(-c2cccc(Cl)c2)[nH]1)c1nc(C)c(CO)s1 (stereo in doubt; 64A) | 23 µM | 5.11 | 5.20 | 25.1 µM | – | – | – | –
CNCCC(NC(=O)c1ccc(-c2ccc(F)c(Cl)c2)[nH]1)c1nc(C)c(CO)s1 (stereo in doubt; 65A) | 22 µM | 5.41 | – | 22.6 µM | – | – | – | 5.82
CNCCC(NC(=O)c1ccc(-c2ccc(F)c(C)c2)[nH]1)c1nc(C)c(CO)s1 (stereo in doubt; 66A) | 38.9 µM | 5.39 | 5.39 | 25.9 µM | – | – | – | –
Cc1nc(C(CCN(C)C)NC(=O)c2ccc(-c3cccc(Cl)c3)[nH]2)sc1CO (stereo in doubt; 67A) | 29.4 µM | 4.86 | 4.98 | 26 µM | – | – | – | –
Cc1nc(C(CCN(C)C)NC(=O)c2ccc(-c3ccc(F)c(Cl)c3)[nH]2)sc1CO (stereo in doubt; 68A) | 21.3 µM | 5.43 | 5.82 | 19.1 µM | – | – | – | –
Cc1cc(-c2ccc(C(=O)NC(CCN(C)C)c3nc(C)c(CO)s3)[nH]2)ccc1F (stereo in doubt; 69A) | 23.7 µM | 5.68 | – | 25.1 µM | – | – | – | 5.72
NCC(NC(=O)c1ccc(-c2ccc(Cl)cc2)[nH]1)c1ncc(CO)s1 (stereo in doubt; 81A) | 38 µM | 5.85 | 5.89 | 35.6 µM | – | – | – | –
NCC(NC(=O)c1ccc(-c2ccc(Cl)c(F)c2)[nH]1)c1ncc(CO)s1 (stereo in doubt; 82A) | 37.4 µM | 6.03 | 5.96 | 32 µM | – | – | – | –
Cc1ccc(-c2ccc(C(=O)NC(CN)c3ncc(CO)s3)[nH]2)cc1F (stereo in doubt; 83A) | 39.2 µM | – | – | 35.2 µM | – | 5.80 | – | –
NCC(NC(=O)c1ccc(-c2cc(F)c(Cl)c(F)c2)[nH]1)c1ncc(CO)s1 (stereo in doubt; 84B) | – | – | – | – | 20.6 µM | 6.01 | 17.4 µM | –
CNCC(NC(=O)c1ccc(-c2ccc(Cl)c(F)c2)[nH]1)c1ncc(CO)s1 (stereo in doubt; 86A) | 17.4 µM | 5.41 | 5.85 | 18.4 µM | – | – | – | –
CNCC(NC(=O)c1ccc(-c2ccc(C)c(F)c2)[nH]1)c1ncc(CO)s1 (stereo in doubt; 87A) | 22.3 µM | – | 5.70 | 26.6 µM | – | 5.36 | – | –
CNCC(NC(=O)c1ccc(-c2cc(F)c(Cl)c(F)c2)[nH]1)c1ncc(CO)s1 (stereo in doubt; 88A) | 10.4 µM | 6.44 | 6.44 | 14 µM | – | – | – | –
CNCC(NC(=O)c1ccc(-c2cc(F)c(Cl)c(F)c2)[nH]1)c1ncc(CO)s1 (stereo in doubt; 88B) | – | – | – | – | 13.9 µM | – | 11.9 µM | 6.38
